From PubChem BioAssay come the findings set out here.

Each structure is given as a SMILES string. Calls of active or inactive are those of the source.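 How the source made its calls, unless noted: active means viability at or under a set limit in both replicates, limit being median viability minus 3 SD (cut at about 48% in these data, passing the limit was not always enough); inconclusive means at or under the limit in just one replicate; inactive means at or above the limit in both replicates.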

Test [1] can be described thus: Her2 expression decrease, cell viability multiplex – SKBR3 breast tumor cells, AlphaScreen, ATP viability, primary screen (AID 461;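 active means Her2 level under about 52% in both replicate screens, with viability over 70% of control, limit read from the data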;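 on Her2 level: lower value means less Her2 protein in the cells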;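 on viability: percent of carrier control wells set as 100% viability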). The note with it: SKBR3 Her2 protein level, 18-24 h, measured here: SKBR3 viability, ATP luminescence, at 10 µM.
Test [2] concerns the target Receptor tyrosine-protein kinase erbB-2 (Homo sapiens) (UniProt P04626). The test is described as above. To be noted: 18-24 h, at 10 µM, stronger effect = lower value.
Test [3] is described as follows: reduced viability of SK-BR-3 breast cancer cells – cell-based, 24 h, human, pilot screen (AID 572;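 active means viability at or below 10% of carrier control in both of two separate runs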;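 further: compound exposure lasted between 18 and 24 h rather than exactly 24 h; 100% = carrier-treated control wells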). To be noted: SK-BR-3 viability, CellTiter-Glo luminescence, at 10 µM, stronger effect = lower value.
Test [4] in a line: HUVEC growth inhibition – cell-based, human, primary screen (AID 575;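 active means viability at or below 30% in both replicate assays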;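 further: 100% = median of untreated cell wells with 0.1% DMSO on each plate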). The note with it: HUVEC proliferation, CellTiter-Glo luminescence, 72 h; at 10 µM; stronger effect = lower value. In a few lines: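 Assay system: primary human umbilical vein endothelial cells / Buffer or medium: endothelial basal medium with 2% FBS plus growth supplements / Compound dosing: one dose, 10 µM final, 0.1% DMSO / Timing: 72 h treatment at 37 °C / Signal: CTG luminescence / Benchmarks: 32 DMSO-only cell-control wells (high), 32 MePR drug-control wells (low) per plate / Plate: collagen-coated 384-well format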
For orientation: Cellular ATP, detected with luciferase, serves as a proxy for viable cell number.

The nature of test [5]: H69AR cell proliferation blockers – human, duplicate replicates, primary screen (AID 580).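 Further: 100% = mean luminescence of untreated wells and 0% = no signal.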 The note with it: H69AR lung tumor cells viability, ATP luminescence, 72 h; at 10 µM; stronger effect = lower value.
Test [6] can be described thus: MRP1 drug-resistance reversers in H69AR cells – cell-based, doxorubicin co-treatment, pilot screen (AID 601;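 active means viability loss from added drug above about 55%, and viability with drug at most 40%, in both replicates, limit read from the data, passing the limit was not always enough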). The note with it: CellTiter-Glo, 72 h, at 10 µM; for differential viability (reversal): stronger effect = higher value.
Test [7] is described as follows: yeast transport mutant growth inhibition pilot in 384-well plates, post-Golgi transport modulator project (AID 636; in the data active means inhibition above about 31%). The note with it: absorbance 615 nm, about 18 h, stronger effect = higher value.
The nature of test [8]: growth suppression of yeast trafficking mutant, preliminary HTS, modulators of trafficking downstream of Golgi apparatus project, 1536-format plate, OD 615 nm (AID 637; in the data active means inhibition above about 30%). The note with it: yeast transport mutant growth, absorbance 615 nm, 18 h; stronger effect = higher value.
Where [9] appears, read: H69AR cells + 2 uM doxorubicin, measured here: viability with 2 uM doxorubicin, stronger effect = lower value.
The mark [10] stands for this setting: H69AR cells, compound alone cytotoxicity.

Chain of Receptor tyrosine-protein kinase erbB-2 (Homo sapiens) (P04626 whole entry, looked up): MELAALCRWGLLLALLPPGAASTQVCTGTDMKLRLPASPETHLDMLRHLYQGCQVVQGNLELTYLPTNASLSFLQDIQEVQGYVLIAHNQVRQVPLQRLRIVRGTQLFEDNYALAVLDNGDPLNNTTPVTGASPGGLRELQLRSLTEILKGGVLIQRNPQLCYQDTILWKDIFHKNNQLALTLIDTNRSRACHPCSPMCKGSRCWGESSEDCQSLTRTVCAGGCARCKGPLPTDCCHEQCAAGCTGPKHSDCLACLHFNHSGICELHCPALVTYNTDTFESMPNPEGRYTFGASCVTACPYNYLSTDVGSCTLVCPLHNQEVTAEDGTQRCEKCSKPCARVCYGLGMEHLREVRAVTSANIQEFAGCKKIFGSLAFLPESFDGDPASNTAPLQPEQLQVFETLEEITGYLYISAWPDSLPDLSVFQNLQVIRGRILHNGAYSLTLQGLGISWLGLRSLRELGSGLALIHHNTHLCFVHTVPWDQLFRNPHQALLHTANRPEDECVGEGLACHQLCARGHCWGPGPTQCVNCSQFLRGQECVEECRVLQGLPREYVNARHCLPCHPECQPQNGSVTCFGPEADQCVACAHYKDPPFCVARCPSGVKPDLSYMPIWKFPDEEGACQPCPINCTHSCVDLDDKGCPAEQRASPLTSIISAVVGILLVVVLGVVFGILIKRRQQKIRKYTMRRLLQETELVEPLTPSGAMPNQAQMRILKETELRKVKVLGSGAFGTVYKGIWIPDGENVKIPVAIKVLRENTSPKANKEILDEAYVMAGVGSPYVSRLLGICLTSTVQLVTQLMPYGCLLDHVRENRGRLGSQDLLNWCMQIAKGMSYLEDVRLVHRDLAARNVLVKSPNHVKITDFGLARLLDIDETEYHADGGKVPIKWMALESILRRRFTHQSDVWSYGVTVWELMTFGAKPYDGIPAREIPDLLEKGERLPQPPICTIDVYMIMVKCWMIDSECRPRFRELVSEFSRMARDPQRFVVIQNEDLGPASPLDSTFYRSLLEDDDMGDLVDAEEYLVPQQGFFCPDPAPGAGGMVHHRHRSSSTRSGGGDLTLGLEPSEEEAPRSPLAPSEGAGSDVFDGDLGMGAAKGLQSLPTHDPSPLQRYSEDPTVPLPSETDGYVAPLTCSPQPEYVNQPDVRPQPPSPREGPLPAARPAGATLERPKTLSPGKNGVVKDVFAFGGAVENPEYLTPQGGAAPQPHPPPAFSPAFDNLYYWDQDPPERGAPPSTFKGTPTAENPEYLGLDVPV

The term viability denotes a read-out of living cells in per cent, often relative to untreated cells. In general, inhibition refers to the drop in the measured response relative to a control, in per cent. `Cc1cncn1CCc1nc2c3ccccc3nc(=S)n2[nH]1`: the viability in test [1] is 110%; in test [3], 110% (inactive); in test [4], 89.2% (inactive); in test [5], 88.8% (inactive); in test [6] (setting [9]), 92.9%; in test [6] (setting [10]), 88.8%. Besides, the Her2 level in test [2] was 88.5% (inactive). The differential viability (reversal) in test [6] (H69AR cells + 2 uM doxorubicin) was -4.09% (inactive). Also, the results for the inhibition in test [7] and in test [8] were -3.68% (inactive) and -4.13% (inactive), respectively.
As to `O=C(CCCn1c(=S)[nH]c2cc3c(cc2c1=O)OCO3)N1CCN(c2ccccc2F)CC1`, the viability in test [1] was 77%; in test [3] it was 77% (inactive); in test [4], 68% (inactive); in test [5], 83.7% (inactive); in test [6] (setting [9]), 93.6%; in test [6] (setting [10]) it was 83.7%. Besides, in test [2], the Her2 level was 95% (inactive). Further, in test [6] (H69AR cells + 2 uM doxorubicin), the differential viability (reversal) was -9.88% (inactive). Besides, the figures for the inhibition in test [7] and in test [8] were -4.32% (inactive) and -2.95% (inactive), respectively.
Turning to `COc1ccc(-c2nc(SC)n(S(=O)(=O)c3ccccc3)n2)cc1`, the viability was 80% in test [1]; 80% (inactive) in test [3]; 86.1% (inactive) in test [4]; 98.1% (inactive) in test [5]; 80.6% in test [6] (setting [9]); 98.1% in test [6] (setting [10]). Also, the Her2 level in test [2] is 114% (inactive). Further, in test [6] (H69AR cells + 2 uM doxorubicin), the differential viability (reversal) is 17.5% (inactive). In addition, the results for the inhibition in test [7] and in test [8] were 1.73% (inactive) and -10.8% (inactive), respectively.
With `COCCn1c(=O)[nH]c2cc(C(=O)N3CCN(Cc4ccc5c(c4)OCO5)CC3)ccc2c1=O`, the viability in test [1] was 93.5%; in test [3] it was 93.5% (inactive); in test [4], 117% (inactive); in test [5] it was 93.1% (inactive); in test [6] (setting [9]), 94.9%; in test [6] (setting [10]), 93.1%. The Her2 level in test [2] is 106% (inactive). Besides, in test [6] (H69AR cells + 2 uM doxorubicin), the differential viability (reversal) is -1.86% (inactive). For the same compound, the inhibition was 1.47% (inactive) in test [7] and 9.34% (inactive) in test [8].
With `Cc1[nH]c2c(C)cccc2c(=O)c1Br`, the viability in test [1] was 104%; in test [3] it was 104% (inactive); in test [4] it was 114% (inactive); in test [5], 91.9% (inactive); in test [6] (setting [9]), 88.7%; in test [6] (setting [10]), 91.9%. Further, in test [2], the Her2 level is 81% (inactive). Further, the differential viability (reversal) in test [6] (H69AR cells + 2 uM doxorubicin) is 3.28% (inactive). For the same compound, the inhibition in test [7] was -6.93% (inactive); in test [8], 6.07% (inactive).
On to `CCCCOc1ccc(-c2nnn(C(C)(C)C(=O)OC)n2)cc1`, for which the viability is 96% in test [1]; 96% (inactive) in test [3]; 86% (inactive) in test [4]; 92.2% (inactive) in test [5]; 99.3% in test [6] (setting [9]); 92.2% in test [6] (setting [10]). Further, the Her2 level in test [2] is 107% (inactive). The differential viability (reversal) in test [6] (H69AR cells + 2 uM doxorubicin) is -7.05% (inactive). In addition, the results for the inhibition in test [7] and in test [8] were -0.91% (inactive) and -4.29% (inactive), respectively.
`CCOC(=O)CN1CC23C=CC(O2)C(C(=O)NCc2ccc(F)cc2)C3C1=O` (stereo not given): the viability is 88% in test [1]; 88% (inactive) in test [3]; 102% (inactive) in test [4]; 98.9% (inactive) in test [5]; 86.4% in test [6] (setting [9]); 98.9% in test [6] (setting [10]). Also, the Her2 level in test [2] is 93.5% (inactive). In addition, the differential viability (reversal) in test [6] (H69AR cells + 2 uM doxorubicin) was 12.5% (inactive). For the same compound, the inhibition is -0.38% (inactive) in test [7] and -0.17% (inactive) in test [8].
Consider `CN(C)Cc1c(O)ccc2oc(Cc3ccccc3)cc12`, for which the viability in test [1] was 90%; in test [3], 90% (inactive); in test [4], 91.2% (inactive); in test [5], 91% (inactive); in test [6] (setting [9]), 80%; in test [6] (setting [10]), 91%. Further, the Her2 level in test [2] is 86% (inactive). The differential viability (reversal) in test [6] (H69AR cells + 2 uM doxorubicin) is 11% (inactive). Moreover, the values for the inhibition in test [7] and in test [8] were -6.67% (inactive) and -2.42% (inactive), respectively.
With `CCOC(=O)CSc1nc2ccccc2c(=O)n1NC(=O)c1ccccc1`, the viability in test [1] was 120%; in test [3], 120% (inactive); in test [4] it was 86.6% (inactive); in test [5], 87.4% (inactive); in test [6] (setting [9]), 80.4%; in test [6] (setting [10]) it was 87.4%. Further, the Her2 level in test [2] was 78% (inactive). For the same compound, in test [6] (H69AR cells + 2 uM doxorubicin), the differential viability (reversal) was 7% (inactive). Further, the inhibition was -3.29% (inactive) in test [7] and -1.75% (inactive) in test [8].
As for `COc1cccc(-n2c(C)nc3c(cnn3-c3ccc(Cl)cc3)c2=O)c1`, the viability in test [1] is 92.5%; in test [3] it was 92.5% (inactive); in test [4], 79.8% (inactive); in test [5], 76.3% (inactive); in test [6] (setting [9]) it was 78%; in test [6] (setting [10]), 76.3%. The Her2 level in test [2] is 86% (inactive). In addition, the differential viability (reversal) in test [6] (H69AR cells + 2 uM doxorubicin) was -1.66% (inactive). Besides, the inhibition in test [7] is -4.47% (inactive); in test [8], 4.19% (inactive).
`CCCOC(=O)/C(C(N)=NCc1ccccc1)=C(\O)OCCC`: the viability in test [1] is 82%; in test [3], 82% (inactive); in test [4], 82.6% (inactive); in test [5], 88.8% (inactive); in test [6] (setting [9]) it was 93.4%; in test [6] (setting [10]) it was 88.8%. Further, the Her2 level in test [2] was 95% (inactive). Further, the differential viability (reversal) in test [6] (H69AR cells + 2 uM doxorubicin) was -4.66% (inactive). Also, the inhibition was 1.3% (inactive) in test [7] and -2.79% (inactive) in test [8].
Turning to `COCCOC(=O)c1cc(C(=O)c2cc(F)ccc2O)coc1=N`, the viability is 83.5% in test [1]; 83.5% (inactive) in test [3]; 92% (inactive) in test [4]; 91.1% (inactive) in test [5]; 95.1% in test [6] (setting [9]); 91.1% in test [6] (setting [10]). Besides, the Her2 level in test [2] is 82.5% (inactive). Moreover, the differential viability (reversal) in test [6] (H69AR cells + 2 uM doxorubicin) is -3.97% (inactive). Also, the inhibition in test [7] is -1.56% (inactive); in test [8], -5.08% (inactive).
`O=C(Nc1nccs1)c1ccc(Cl)c(S(=O)(=O)N2CCCCC2)c1`: the viability in test [1] is 89%; in test [3] it was 89% (inactive); in test [4], 84.3% (inactive); in test [5], 87.2% (inactive); in test [6] (setting [9]) it was 96.7%; in test [6] (setting [10]), 87.2%. Besides, the Her2 level in test [2] is 65% (inactive). Also, the differential viability (reversal) in test [6] (H69AR cells + 2 uM doxorubicin) is -9.49% (inactive). Further, the inhibition in test [7] was -5.81% (inactive); in test [8], 3.83% (inactive).
For the compound `Cn1c(CN2CCOCC2)nnc1SCC(=O)NCCc1ccccc1`, the viability in test [1] was 104%; in test [3], 104% (inactive); in test [4], 73.6% (inactive); in test [5], 91.8% (inactive); in test [6] (setting [9]) it was 80.4%; in test [6] (setting [10]), 91.8%. Also, the Her2 level in test [2] is 83% (inactive). The differential viability (reversal) in test [6] (H69AR cells + 2 uM doxorubicin) was 11.4% (inactive). For the same compound, the inhibition in test [7] was -2.08% (inactive); in test [8] it was -2.86% (inactive).
In the case of `Cn1cnnc1Sc1nc2c(c(=O)n(C)c(=O)n2C)n1C`, the viability in test [1] is 87%; in test [3] it was 87% (inactive); in test [4], 107% (inactive); in test [5] it was 102% (inactive); in test [6] (setting [9]), 96.5%; in test [6] (setting [10]) it was 102%. Besides, the Her2 level in test [2] was 98.5% (inactive). For the same compound, the differential viability (reversal) in test [6] (H69AR cells + 2 uM doxorubicin) is 5.7% (inactive). For the same compound, the inhibition in test [7] is -0.79% (inactive); in test [8], -9.09% (inactive).
`CCC(=O)N/C(N)=N/c1nc(C)c2cc(OC)ccc2n1`: the viability in test [1] was 131%; in test [3], 131% (inactive); in test [4], 59.5% (inactive); in test [5], 80.7% (inactive); in test [6] (setting [9]), 89.3%; in test [6] (setting [10]) it was 80.7%. The Her2 level in test [2] was 67.5% (inactive). The differential viability (reversal) in test [6] (H69AR cells + 2 uM doxorubicin) was -8.64% (inactive). The inhibition in test [7] is -0.13% (inactive); in test [8] it was -5.74% (inactive).
